# Tests used:
# CCRF-CEM = assay: Antiproliferative activity against human CEM cells after 72 hrs by Coulter counter method; format: functional, cell-based
# Procedure, shortened: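 Cell count assay in 96-well microtiter plates; (5–7.5) × 10⁴ tumor cells per well plus test compound. Cells proliferated at 37 °C in humidified CO₂-controlled atmosphere, 48 h for murine leukemia L1210, 72 h for human lymphocytic CEM and cervix carcinoma HeLa. Counted by Coulter counter; IC₅₀ is the concentration that inhibits proliferation by 50%.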
# K562 = assay: Cytotoxicity against human K562 cells after 48 hrs by SRB assay; format: functional; settings: K562, 48 h; for GI50: read-out: GI50
# HOP-92 [1] = assay: Cytotoxicity against human HOP92 cells after 48 hrs by SRB assay; format: functional; settings: HOP-92, 48 h; for GI50: read-out: GI50; for CC50: read-out: LC50 (the source's name); for TGI: read-out: TGI
# HT-29 = assay: Cytotoxicity against human HT-29 cells after 48 hrs by SRB assay; format: functional; settings: HT-29, 48 h; for GI50: read-out: GI50
# SW-620 [2] = assay: Cytotoxicity against human SW620 cells after 48 hrs by SRB assay; format: functional; settings: SW-620, 48 h; for GI50: read-out: GI50
# SF-295 = assay: Cytotoxicity against human SF295 cells after 48 hrs by SRB assay; format: functional; settings: SF-295, 48 h; for GI50: read-out: GI50; for CC50: read-out: LC50 (the source's name)
# U-251 = assay: Cytotoxicity against human U251 cells after 48 hrs by SRB assay; format: functional; settings: U-251, 48 h; for GI50: read-out: GI50
# UACC-257 [3] = assay: Cytotoxicity against human UACC257 cells after 48 hrs by SRB assay; format: functional; settings: UACC-257, 48 h; for GI50: read-out: GI50; for CC50: read-out: LC50 (the source's name); for TGI: read-out: TGI
# UACC-62 = assay: Cytotoxicity against human UACC62 cells after 48 hrs by SRB assay; format: functional; settings: UACC-62, 48 h; for GI50: read-out: GI50; for CC50: read-out: LC50 (the source's name); for TGI: read-out: TGI
# OVCAR-4 = assay: Cytotoxicity against human OVCAR4 cells after 48 hrs by SRB assay; format: functional; settings: OVCAR-4, 48 h; for GI50: read-out: GI50
# SK-OV-3 = assay: Cytotoxicity against human SKOV3 cells after 48 hrs by SRB assay; format: functional; settings: SK-OV-3, 48 h; for GI50: read-out: GI50; for CC50: read-out: LC50 (the source's name)
# A549 [4] = assay: Growth inhibition of human A549/ATCC cells assessed as cell growth at 10^-8 M incubated for 48 hrs by sulforhodamine B assay relative to control; format: functional; settings: A549, 48 h, read-out: Activity
# Malme-3M = assay: Growth inhibition of human MALME-3M cells assessed as cell growth at 10^-8 M incubated for 48 hrs by sulforhodamine B assay relative to control; format: functional; settings: read-out: Activity
# SN12C = assay: Growth inhibition of human SN12C cells assessed as cell growth at 10^-8 M incubated for 48 hrs by sulforhodamine B assay relative to control; format: functional; settings: read-out: Activity
# HL-60(TB) [5] = assay: Growth inhibition of human HL-60(TB) cells assessed as cell growth at 10^-7 M incubated for 48 hrs by sulforhodamine B assay relative to control; format: functional; settings: HL-60, 48 h, read-out: Activity
# HOP-62 = assay: Growth inhibition of human HOP62 cells assessed as cell growth at 10^-7 M incubated for 48 hrs by sulforhodamine B assay relative to control; format: functional; settings: HOP-62, 48 h, read-out: Activity
# HOP-92 [6] = assay: Growth inhibition of human HOP92 cells assessed as cell growth at 10^-7 M incubated for 48 hrs by sulforhodamine B assay relative to control; format: functional; settings: HOP-92, 48 h, read-out: Activity
# KM12 = assay: Growth inhibition of human KM12 cells assessed as cell growth at 10^-7 M incubated for 48 hrs by sulforhodamine B assay relative to control; format: functional; settings: KM12, 48 h, read-out: Activity
# OVCAR-3 [7] = assay: Growth inhibition of human OVCAR3 cells assessed as cell growth at 10^-7 M incubated for 48 hrs by sulforhodamine B assay relative to control; format: functional; settings: OVCAR-3, 48 h, read-out: Activity
# MDA-MB-468 = assay: Growth inhibition of human MDA-MB-468 cells assessed as cell growth at 10^-7 M incubated for 48 hrs by sulforhodamine B assay relative to control; format: functional; settings: MDA-MB-468, 48 h, read-out: Activity
# HL-60(TB) [8] = assay: Growth inhibition of human HL-60(TB) cells assessed as cell growth at 10^-6 M incubated for 48 hrs by sulforhodamine B assay relative to control; format: functional; settings: HL-60, 48 h, read-out: Activity
# A549 [9] = assay: Growth inhibition of human A549/ATCC cells assessed as cell growth at 10^-6 M incubated for 48 hrs by sulforhodamine B assay relative to control; format: functional; settings: A549, 48 h, read-out: Activity
# UACC-257 [10] = assay: Growth inhibition of human UACC257 cells assessed as cell growth at 10^-6 M incubated for 48 hrs by sulforhodamine B assay relative to control; format: functional; settings: UACC-257, 48 h, read-out: Activity
# OVCAR-3 [11] = assay: Growth inhibition of human OVCAR3 cells assessed as cell growth at 10^-6 M incubated for 48 hrs by sulforhodamine B assay relative to control; format: functional; settings: OVCAR-3, 48 h, read-out: Activity
# RXF 393 = assay: Growth inhibition of human RXF393 cells assessed as cell growth at 10^-6 M incubated for 48 hrs by sulforhodamine B assay relative to control; format: functional; settings: RXF 393, 48 h, read-out: Activity
# ACHN = assay: Growth inhibition of human ACHN cells assessed as cell growth at 10^-5 M incubated for 48 hrs by sulforhodamine B assay relative to control; format: functional; settings: read-out: Activity
# HCT-116 = assay: Growth inhibition of human HCT116 cells assessed as cell growth at 10^-4 M incubated for 48 hrs by sulforhodamine B assay relative to control; format: functional; settings: HCT-116, 48 h, read-out: Activity
# SW-620 [12] = assay: Growth inhibition of human SW620 cells assessed as cell growth at 10^-4 M incubated for 48 hrs by sulforhodamine B assay relative to control; format: functional; settings: SW-620, 48 h, read-out: Activity
# OVCAR-5 = assay: Growth inhibition of human OVCAR5 cells assessed as cell growth at 10^-4 M incubated for 48 hrs by sulforhodamine B assay relative to control; format: functional; settings: OVCAR-5, 48 h, read-out: Activity
# [13] = Antiproliferative activity against HELF cells after 4 days by Coulter counter method; format: cell-based; settings: Homo sapiens, 96 h
# Hs-578T = assay: Growth inhibition of human Hs 578T cells assessed as cell growth at 10^-5 M incubated for 48 hrs by sulforhodamine B assay relative to control; format: functional; settings: read-out: Activity
# [14] = read-out: pLC50 (the source's name) (converted)
# [15] = read-out: LC50 (the source's name)
smiles,measurement,setting,value
C#C[C@@]1(O)[C@@H](CO)O[C@@H](n2cc(I)c3c(N)ncnc32)[C@@H]1O,IC50,CCRF-CEM,120 nM
same,GI50,K562,59.5 to 69 nM
same,TGI,K562; read-out: TGI,> 100000 nM
same,CC50,K562; [14],> 100000 nM
same,TGI,K562; read-out: pTGI,> 100000 nM
same,GI50,HOP-92 [1],25 to 217 nM
same,CC50,HOP-92 [1],> 100000 nM
same,TGI,HOP-92 [1],991 to 4980 nM
same,GI50,HT-29,14.2 to 39.7 nM
same,TGI,HT-29; read-out: TGI,3300 to 6840 nM
same,CC50,HT-29; [14],> 100000 nM
same,GI50,SW-620 [2],57.2 to 59 nM
same,TGI,SW-620 [2]; read-out: TGI,> 100000 nM
same,CC50,SW-620 [2]; [14],> 100000 nM
same,TGI,SW-620 [2]; read-out: pTGI (converted),> 100000 nM
same,GI50,SF-295,251 to 432 nM
same,CC50,SF-295,> 100000 nM
same,TGI,SF-295; read-out: TGI,3770 nM
same,TGI,SF-295; read-out: pTGI (converted),3800 nM
same,GI50,U-251,67.3 to 80.2 nM
same,TGI,U-251; read-out: TGI,10200 to 100000 nM
same,CC50,U-251; [14],> 100000 nM
same,GI50,UACC-257 [3],2180 to 2500 nM
same,CC50,UACC-257 [3],> 100000 nM
same,TGI,UACC-257 [3],18600 to 41500 nM
same,GI50,UACC-62,573 to 659 nM
same,CC50,UACC-62,6630 to 24500 nM
same,TGI,UACC-62,2380 to 3230 nM
same,GI50,OVCAR-4,563 to 1160 nM
same,TGI,OVCAR-4; read-out: TGI,> 100000 nM
same,CC50,OVCAR-4; [14],> 100000 nM
same,TGI,OVCAR-4; read-out: pTGI (converted),> 100000 nM
same,GI50,SK-OV-3,19.4 to 60.4 nM
same,CC50,SK-OV-3,> 100000 nM
same,TGI,SK-OV-3; read-out: TGI,469 to 1130 nM
same,growth at 0.01 µM,A549 [4],90 to 92%
same,growth at 0.01 µM,Malme-3M,85 to 98%
same,growth at 0.01 µM,SN12C,85 to 90%
same,growth at 0.1 µM,HL-60(TB) [5],16 to 43%
same,growth at 0.1 µM,HOP-62,72 to 75%
same,growth at 0.1 µM,HOP-92 [6],38 to 70%
same,growth at 0.1 µM,KM12,49 to 50%
same,growth at 0.1 µM,OVCAR-3 [7],76 to 79%
same,growth at 0.1 µM,MDA-MB-468,65 to 68%
same,growth at 1 µM,HL-60(TB) [8],-38%
same,growth at 1 µM,A549 [9],29 to 41%
same,growth at 1 µM,UACC-257 [10],72 to 79%
same,growth at 1 µM,OVCAR-3 [11],24 to 33%
same,growth at 1 µM,RXF 393,26 to 34%
same,growth at 10 µM,ACHN,5%
same,growth at 100 µM,HCT-116,4%
same,growth at 100 µM,SW-620 [12],3%
same,growth at 100 µM,OVCAR-5,2 to 5%
same,IC50,[13],32 nM
C#C[C@@]1(O)[C@@H](CO)O[C@@H](n2cc(Br)c3c(N)ncnc32)[C@@H]1O,IC50,CCRF-CEM,30 nM
same,GI50,K562,41.1 to 90 nM
same,CC50,K562; [15],> 100000 nM
same,TGI,K562; read-out: TGI,> 100000 nM
same,TGI,K562; read-out: pTGI,> 100000 nM
same,GI50,HOP-92 [1],149 to 318 nM
same,CC50,HOP-92 [1],> 100000 nM
same,TGI,HOP-92 [1],686 to 3130 nM
same,GI50,HT-29,25.8 to 55.9 nM
same,CC50,HT-29; [15],> 100000 nM
same,TGI,HT-29; read-out: TGI,> 100000 nM
same,TGI,HT-29; read-out: pTGI (converted),> 100000 nM
same,GI50,SW-620 [2],31.2 to 76 nM
same,CC50,SW-620 [2]; [15],> 100000 nM
same,TGI,SW-620 [2]; read-out: TGI,> 100000 nM
same,TGI,SW-620 [2]; read-out: pTGI (converted),> 100000 nM
same,GI50,SF-295,189 to 466 nM
same,CC50,SF-295,> 100000 nM
same,TGI,SF-295; read-out: TGI,4120 to 13700 nM
same,GI50,U-251,13.2 to 30.9 nM
same,CC50,U-251; [15],> 100000 nM
same,GI50,UACC-257 [3],2820 to 5900 nM
same,CC50,UACC-257 [3],> 100000 nM
same,TGI,UACC-257 [3],49200 to 77000 nM
same,GI50,UACC-62,151 to 349 nM
same,CC50,UACC-62,60000 to 74900 nM
same,TGI,UACC-62,11800 to 12900 nM
same,GI50,OVCAR-4,296 to 452 nM
same,CC50,OVCAR-4; [15],> 100000 nM
same,TGI,OVCAR-4; read-out: TGI,> 100000 nM
same,TGI,OVCAR-4; read-out: pTGI (converted),> 100000 nM
same,GI50,SK-OV-3,44.1 to 153 nM
same,CC50,SK-OV-3,> 100000 nM
same,TGI,SK-OV-3; read-out: TGI,439 nM
same,TGI,SK-OV-3; read-out: pTGI (converted),437 nM
same,growth at 0.01 µM,A549 [4],94 to 99%
same,growth at 0.01 µM,Malme-3M,100 to 102%
same,growth at 0.01 µM,SN12C,76 to 96%
same,growth at 0.1 µM,HOP-62,68 to 86%
same,growth at 0.1 µM,HOP-92 [6],63 to 78%
same,growth at 0.1 µM,KM12,49 to 53%
same,growth at 0.1 µM,OVCAR-3 [7],62 to 72%
same,growth at 0.1 µM,MDA-MB-468,56 to 87%
same,growth at 1 µM,UACC-257 [10],60 to 73%
same,growth at 1 µM,OVCAR-3 [11],15 to 17%
same,growth at 10 µM,ACHN,-7%
same,growth at 10 µM,Hs-578T,3 to 9%
same,growth at 100 µM,HCT-116,3 to 5%
same,growth at 100 µM,SW-620 [12],4 to 6%
same,IC50,[13],17 nM

# Reference: ChEMBL document CHEMBL4270599, “Synthesis of a 3'-C-ethynyl-β-d-ribofuranose purine nucleoside library: Discovery of C7-deazapurine analogs as potent antiproliferative nucleosides” (Eur J Med Chem, 2018)
